Test results: ChEMBL document CHEMBL4725245, “The synthesis and biological evaluation of nucleobases/tetrazole hybrid compounds: A new class of phosphodiesterase type 3 (PDE3) inhibitors” (Bioorg Med Chem, 2020)

Tests used:
MCF7 = experiment: Antiproliferative activity against human MCF7 cells assessed as growth inhibition after 24 hrs by MTT assay; type: functional, cell-based; conditions: MCF7, 24 h
How it was run: (§1)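 Cells held in DMEM with 10% heat-inactivated FBS, penicillin and streptomycin at 37 °C, 5% CO2. HeLa seeded at 5000 cells/well or MCF-7 at 10,000 cells/well, grown overnight, then exposed to compounds at 0.0–200.0 µM (two-fold steps) for 24 h. MTT 0.5 mg/mL for 4 h at 37 °C, formazan dissolved in DMSO, absorbance read at 545 nm with 630 nm reference.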

HeLa = experiment: Antiproliferative activity against human HeLa cells assessed as reduction in cell viability after 24 hrs by MTT assay; type: functional, cell-based; how it was run: as §1
[1] = molecular target: cGMP-inhibited 3',5'-cyclic phosphodiesterase 3A (Homo sapiens, UniProt Q14432); experiment: Inhibition of human PDE3A expressed in Sf9 cells using cAMP as substrate after 60 mins by IMAP TR-FRET assay
cGMP-inhibited 3',5'-cyclic phosphodiesterase 3A, sequence (Q14432 whole entry): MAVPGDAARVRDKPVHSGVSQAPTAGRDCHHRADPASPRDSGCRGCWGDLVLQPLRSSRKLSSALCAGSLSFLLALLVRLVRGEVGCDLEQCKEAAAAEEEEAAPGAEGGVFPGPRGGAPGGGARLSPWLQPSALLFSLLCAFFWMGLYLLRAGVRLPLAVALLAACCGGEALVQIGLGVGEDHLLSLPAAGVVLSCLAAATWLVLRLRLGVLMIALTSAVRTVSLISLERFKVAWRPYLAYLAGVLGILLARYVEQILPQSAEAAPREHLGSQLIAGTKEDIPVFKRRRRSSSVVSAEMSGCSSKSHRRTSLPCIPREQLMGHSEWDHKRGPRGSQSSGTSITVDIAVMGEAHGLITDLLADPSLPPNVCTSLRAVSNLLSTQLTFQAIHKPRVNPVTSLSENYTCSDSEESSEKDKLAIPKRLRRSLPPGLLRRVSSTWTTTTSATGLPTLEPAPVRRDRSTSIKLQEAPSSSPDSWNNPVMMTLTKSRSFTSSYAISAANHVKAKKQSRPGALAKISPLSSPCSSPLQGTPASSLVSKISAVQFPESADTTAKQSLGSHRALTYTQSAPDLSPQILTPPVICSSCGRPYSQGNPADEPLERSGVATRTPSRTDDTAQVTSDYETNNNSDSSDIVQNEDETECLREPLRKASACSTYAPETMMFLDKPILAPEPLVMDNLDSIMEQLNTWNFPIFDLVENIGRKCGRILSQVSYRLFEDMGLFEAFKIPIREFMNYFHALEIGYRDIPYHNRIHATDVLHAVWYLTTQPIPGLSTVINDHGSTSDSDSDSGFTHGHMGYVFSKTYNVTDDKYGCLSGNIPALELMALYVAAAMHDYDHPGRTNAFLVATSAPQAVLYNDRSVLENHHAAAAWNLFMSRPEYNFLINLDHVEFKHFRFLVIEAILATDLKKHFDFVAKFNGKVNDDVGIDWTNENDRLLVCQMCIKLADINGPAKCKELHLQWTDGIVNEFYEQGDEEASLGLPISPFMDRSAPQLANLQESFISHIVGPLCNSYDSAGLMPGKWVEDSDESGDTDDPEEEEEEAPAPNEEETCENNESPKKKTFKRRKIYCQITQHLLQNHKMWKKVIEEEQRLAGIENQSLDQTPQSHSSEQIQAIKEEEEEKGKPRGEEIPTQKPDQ

SMILES | IC50 (MCF7) [µM] | IC50 (HeLa) [µM] | IC50 [1] [µM]
Nc1nc2c(ncn2CCCOc2ccc(-c3nnn[nH]3)cc2)c(=O)[nH]1 | 25.7 | 18.4 | 
Cn1c(=O)c2c(ncn2CCCCOc2ccc(-c3nnn[nH]3)cc2)n(C)c1=O | 59.5 | 45.1 | 
O=c1cnn(CCCCOc2ccc(-c3nnn[nH]3)cc2)c(=O)[nH]1 | 76 | 63.3 | 
CN(Cc1cnc2nc(N)nc(N)c2n1)c1ccc(C(=O)N[C@@H](CCC(=O)O)C(=O)O)cc1 [METHOTREXATE] | 49.2 | 27.9 | 
O=c1ccnc(SCCCOc2ccc(-c3nnn[nH]3)cc2)[nH]1 | 80.7 | 57.7 | 
O=c1ccn(CCCCOc2ccc(-c3nnn[nH]3)cc2)c(=O)[nH]1 | 35.8 | 25.6 | 
O=c1ccnc(SCCCCOc2ccc(-c3nnn[nH]3)cc2)[nH]1 | 68.4 | 50.6 | 0.00513
Cn1c(=O)c2c(ncn2CCCOc2ccc(-c3nnn[nH]3)cc2)n(C)c1=O | 74.7 | 55.3 | 0.00583
O=c1ccn(CCCOc2ccc(-c3nnn[nH]3)cc2)c(=O)[nH]1 | 54 | 38.9 | 
Cn1cnc2c1c(=O)n(CCCOc1ccc(-c3nnn[nH]3)cc1)c(=O)n2C | 73.3 | 61.1 | 
Nc1ncnc2c1ncn2CCCOc1ccc(-c2nnn[nH]2)cc1 | 29.4 | 21.1 | 
O=C1CCc2cc(OCCCCc3nnnn3C3CCCCC3)ccc2N1 [CILOSTAZOL] |  |  | 0.00389
Nc1ncnc2c1ncn2CCCCOc1ccc(-c2nnn[nH]2)cc1 | 54.5 | 38.4 | 0.00391
O=c1cnn(CCCOc2ccc(-c3nnn[nH]3)cc2)c(=O)[nH]1 | 65.6 | 49.3 | 
Cn1cnc2c1c(=O)n(CCCCOc1ccc(-c3nnn[nH]3)cc1)c(=O)n2C | 73.7 | 59.9 | 
Nc1nc2c(ncn2CCCCOc2ccc(-c3nnn[nH]3)cc2)c(=O)[nH]1 | 90.5 | 68 | 
